We go through 17 molecules from ChEMBL document CHEMBL3297737, “Discovery of the first potent and orally available agonist of the orphan G-protein-coupled receptor 52” (J Med Chem, 2014).

The source made the active and inactive calls. The rule behind the calls is not given here.

For data set [1], the target named is T1, G-protein coupled receptor 52 (Homo sapiens, UniProt Q9Y2T5). The data set can be described thus: Agonist activity at human GPR52 expressed in CHO cells assessed as cAMP production after 30 mins by Alphascreen assay relative to N-(2-Hydroxyethyl)-3-{2-[3-(trifluoromethyl)benzyl]-1-benzofuran-4-yl}benzamide. It is filed as functional, cell-based. In general terms: cAMP levels reflect the balance of adenylyl cyclase and phosphodiesterase activity.

The target in data set [2] is T1, G-protein coupled receptor 52. The data set can be described thus: Agonist activity at human GPR52 expressed in CHO cells assessed as cAMP production after 30 mins by Alphascreen assay. It is filed as functional, cell-based.
Data set [3] has the same target. The data set can be described thus: Agonist activity at human GPR52 expressed in CHO cells assessed as cAMP production at 10 uM after 30 mins by Alphascreen assay. It is filed as functional, cell-based.
For data set [4] the target is unchanged. The data set can be described thus: Agonist activity at GPR52 (unknown origin).
Data set [5] shares this target. The data set can be described thus: Agonist activity at GPR52 (unknown origin) relative to control.
Data set [6] is described as follows: Ratio of AUC from brain to plasma in mouse at 30 mg/kg, po. On the set-up: dose 30 mg/kg, route oral. To be noted: read-out: Ratio AUC. It is filed as ADME, organism-based. An outline of the steps: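 Brain/plasma AUC ratio determined in mice after oral administration of 30 mg/kg.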
Data set [7] addresses D(2) dopamine receptor (Homo sapiens) (UniProt P14416). The data set can be described thus: Agonist activity at dopamine D2 receptor (unknown origin).
For data set [8], the species on record is Homo sapiens. The data set can be described thus: Agonist activity at 5HT2 receptor (unknown origin).
In data set [9] the test system is Mus musculus. The data set can be described thus: Toxicity in ICR mouse assessed as cataleptogenic effect at 100 mg/kg, po after 1 to 2 hrs. It is filed as organism-based. The arrangement: dose 100 mg/kg, route oral. To be noted: in vivo. The essentials:
(§1)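 Male ICR mice, 6–7 weeks old, dosed orally (10–100 mg/kg). Tested 1 and 2 h post-dose by placing forepaws on a steel bar, hind legs on the surface. Time holding immobile posture recorded, capped at 30 s. Three trials averaged per mouse. n = 6 per group. Williams test versus vehicle.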

Data set [10] addresses Glutamate [NMDA] receptor (Homo sapiens) (UniProt Q05586+Q12879+Q13224+O15399+O60391+Q14957+Q8TCU5). The data set can be described thus: Agonist activity at NMDA receptor (unknown origin).
The target in data set [11] is D(1A) dopamine receptor (Homo sapiens) (UniProt P21728). The data set can be described thus: Agonist activity at human dopamine D1 receptor expressed in CHO cells. It is filed as cell-based. The essentials: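 cAMP production measured in CHO cells expressing human dopamine D1 receptor (DRD1). Mean ± SD, n = 4.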
Data set [12] concerns Mus musculus. The data set can be described thus: Toxicity in ICR mouse assessed as extrapyramidal side effects at 100 mg/kg, po after 1 to 2 hrs. It is filed as organism-based. The arrangement: dose 100 mg/kg, route oral. Particulars: in vivo. An outline of the steps: as §1
For data set [13], the target named is D(1A) dopamine receptor (Homo sapiens) (UniProt P21728). The data set can be described thus: Agonist activity at dopamine D1 receptor (unknown origin).
In data set [14] the test system is Mus musculus. The data set can be described thus: Antipsychotic activity against methamphetamine-induced hyperlocomotion in ICR mouse at 3 mg/kg, po administered 60 mins prior to methamphetamine challenge measured 150 mins post compound challenge. It is filed as functional, organism-based. The arrangement: dose 3 mg/kg. The essentials:
(§2)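 Male ICR mice, 7–8 weeks old, each in its own cage. Locomotor activity monitored. Compound given orally (1–30 mg/kg) after 60 min habituation. Methamphetamine 2 mg/kg sc injected 60 min later. Activity counts recorded for 150 min after compound dosing. n = 6–7 per group. Williams test versus vehicle + methamphetamine.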

Data set [15] relates to Mus musculus. The data set can be described thus: Antipsychotic activity against methamphetamine-induced hyperlocomotion in po dosed ICR mouse administered 60 mins prior to methamphetamine challenge measured 150 mins post compound challenge. It is filed as functional, organism-based. The essentials:
as §2

Data set [16] is described as follows: Oral bioavailability in mouse at 1 mg/kg administered via cassette dosing. It is filed as ADME, organism-based. Particulars: in vivo. The essentials: (§3)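 Mouse cassette dosing at 0.1 mg/kg iv and 1 mg/kg po. Plasma Cmax, AUC0–8h and oral bioavailability determined.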
Data set [17] in a line: AUC (0 to 8 hrs) in mouse at 1 mg/kg, po administered via cassette dosing. On the set-up: time < 8 hr, dose 1 mg/kg, route oral. To be noted: plasma. It is filed as ADME, organism-based. The essentials:
as §3

Data set [18] is described as follows: Cmax in mouse at 1 mg/kg, po administered via cassette dosing. It is filed as ADME, organism-based. On the set-up: dose 1 mg/kg, route oral. Particulars: in vivo. The essentials:
as §3

The species entered for data set [19] is Homo sapiens. The data set can be described thus: Agonist activity at AMPA receptor (unknown origin).

A word on the Emax: it is the greatest response seen or fitted, relative to the assay's reference. For orientation: EC50 means the concentration giving half of the maximal effect. For orientation: bioavailability means the share of a dose that reaches the circulation, judged against a reference dose that is usually intravenous. One may read the AUC(0-t) as the area under the concentration-time curve up to a stated or last time point. A lower AUC(0-t) goes with low exposure. The Cmax is the maximum level reached in the sampled fluid or tissue.

T1 sequence (Q9Y2T5 whole entry): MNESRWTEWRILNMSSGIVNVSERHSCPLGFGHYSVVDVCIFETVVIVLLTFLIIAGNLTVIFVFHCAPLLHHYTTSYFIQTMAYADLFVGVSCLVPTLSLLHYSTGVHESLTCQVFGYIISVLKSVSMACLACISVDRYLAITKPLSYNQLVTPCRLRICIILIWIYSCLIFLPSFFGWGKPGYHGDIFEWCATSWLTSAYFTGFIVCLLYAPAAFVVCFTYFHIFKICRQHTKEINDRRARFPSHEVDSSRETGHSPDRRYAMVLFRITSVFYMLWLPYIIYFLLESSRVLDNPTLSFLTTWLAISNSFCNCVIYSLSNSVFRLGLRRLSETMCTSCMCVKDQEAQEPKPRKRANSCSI
Chain of D(1A) dopamine receptor (Homo sapiens) (P21728 whole entry): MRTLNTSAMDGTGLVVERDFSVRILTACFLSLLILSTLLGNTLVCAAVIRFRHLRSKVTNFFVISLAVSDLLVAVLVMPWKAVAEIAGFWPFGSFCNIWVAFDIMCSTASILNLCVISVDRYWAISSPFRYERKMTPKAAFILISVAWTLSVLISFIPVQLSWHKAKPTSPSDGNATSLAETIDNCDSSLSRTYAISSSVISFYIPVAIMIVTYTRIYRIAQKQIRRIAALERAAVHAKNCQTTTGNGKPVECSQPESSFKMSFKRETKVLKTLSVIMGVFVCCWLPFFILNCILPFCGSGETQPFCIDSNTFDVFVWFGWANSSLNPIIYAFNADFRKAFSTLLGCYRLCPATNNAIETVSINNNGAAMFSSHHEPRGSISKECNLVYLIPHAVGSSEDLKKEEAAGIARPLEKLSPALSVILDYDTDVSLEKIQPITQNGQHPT
Chain of D(2) dopamine receptor (Homo sapiens) (P14416 whole entry): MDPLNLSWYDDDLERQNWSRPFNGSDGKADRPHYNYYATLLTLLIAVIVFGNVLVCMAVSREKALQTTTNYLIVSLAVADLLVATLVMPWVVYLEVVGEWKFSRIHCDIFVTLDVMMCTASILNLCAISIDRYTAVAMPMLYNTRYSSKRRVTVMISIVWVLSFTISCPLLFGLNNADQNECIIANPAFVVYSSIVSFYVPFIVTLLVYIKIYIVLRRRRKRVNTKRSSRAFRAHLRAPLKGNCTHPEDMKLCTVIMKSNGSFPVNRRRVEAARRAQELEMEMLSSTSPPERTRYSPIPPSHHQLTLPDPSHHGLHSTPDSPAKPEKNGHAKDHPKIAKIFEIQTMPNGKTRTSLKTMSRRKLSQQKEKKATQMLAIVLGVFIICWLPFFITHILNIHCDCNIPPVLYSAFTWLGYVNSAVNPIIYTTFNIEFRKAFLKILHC

On to `Cc1c(Cc2cccc(C(F)(F)F)c2)oc2c(-c3cccc(C(=O)NCCO)c3)cccc12`, for which the Emax in data set [1] worked out at 71.5%. Also, the EC50 in data set [2] is 81.3 nM.

`O=C(NCCO)c1cccc(-c2cccc3cn(Cc4cccc(C(F)(F)F)c4)nc23)c1`: the maximum response (Emax) in data set [1] is 69.7%. Also, the half-maximal effective concentration (EC50) in [2] is 64.6 nM.

As to `Cc1c(Cc2cccc(C(F)(F)F)c2)oc2cccc(-c3cccc(C(=O)NCCO)c3)c12`, in [3], the Activity stood at 20%. Moreover, in data set [2], the EC50 is over 10000 nM.

In turn, `O=C(NCCO)c1cccc(-c2cccc(OCCc3cc(F)cc(Cl)c3)n2)c1` had an EC50 in [4] of 347 nM. Moreover, the Emax in data set [5] stood at 79%.

For `COc1ccc(-c2ccnc(NCCc3ccc(OC)c(OC)c3)n2)cc1`, the Activity in data set [3] was determined as 33%. The EC50 in [2] is over 10000 nM.

Regarding `COCCNC(=O)c1cccc(-c2cccc3cc(Cc4cccc(C(F)(F)F)c4)sc23)c1`, the Emax in data set [1] amounted to 85%. Further, in data set [2], the EC50 is 42.7 nM.

In the case of `O=C(NCCO)c1cccc(-c2cccc3oc(Cc4cccc(C(F)(F)F)c4)cc23)c1`, the Emax in data set [1] turned out to be 85.7%. The concentration for a half-maximal effect (EC50) in data set [2] is 28.2 nM.

`COCCNC(=O)c1cccc(-c2cccc3cc(Cc4cc(F)cc(Cl)c4)sc23)c1`: the Kp in data set [6] was determined as 0.94. Also, the result (in [7]; in the data set filed under Homo sapiens [8]; in data set [10]; in data set [11]; in [13]; in the data set listed under Homo sapiens [19]) was inactive. The values for the Activity entry in the data set on Mus musculus [9], with Mus musculus [12] and with Mus musculus [15] were “Non-toxic”, “Non-toxic” and “Dose-dependent effect”, respectively. Besides, the outcome in the data set with Mus musculus [14] was Active. For the same molecule, the maximum response (Emax) in [1] stood at 79.8%. The same molecule had a bioavailability in data set [16] of 73%. Further, the half-maximal effective concentration (EC50) in [2] is 29.5 nM. This molecule showed an AUC(0-t) at 8 h in data set [17] of 614 ng·h/mL. This molecule also returned a Cmax in data set [18] of 108 ng/mL.

Consider `O=C(NCCO)c1cccc(-c2cccc3c2OC(Cc2cccc(C(F)(F)F)c2)C3)c1` (racemic), for which the maximum response (Emax) in data set [1] came out at 56.1%. Moreover, the EC50 in [2] was 209 nM.

Regarding `NC(=O)CNC(=O)c1cccc(-c2ccc(F)c3cc(Cc4cccc(C(F)(F)F)c4)sc23)c1`, in data set [1], the Emax was determined as 107%. For the same molecule, in data set [2], the concentration for a half-maximal effect (EC50) was 83.2 nM.

Turning to `O=C(NCCO)c1cccc(-c2cccc3c2CC(Cc2cccc(C(F)(F)F)c2)O3)c1` (racemic), in data set [1], the Emax was determined as 45.9%. Moreover, the EC50 in data set [2] was 646 nM.

As for `NC(=O)CNC(=O)c1cccc(-c2cccc3cc(Cc4cccc(C(F)(F)F)c4)sc23)c1`, the Emax in [1] amounted to 102%. In data set [2], the EC50 was 55 nM.

Regarding `O=C(NCCO)c1cccc(-c2cccc3nn(Cc4cccc(C(F)(F)F)c4)cc23)c1`, in [1], the Emax is 79.1%. Besides, the EC50 in data set [2] is 38.9 nM.

Regarding `O=C(NCCO)c1cccc(-c2cccc(OCCc3cccc(C(F)(F)F)c3)n2)c1`, in [4], the EC50 is 646 nM. In data set [5], this molecule came in with a maximal effect (Emax) of 73.1%.

On to `O=C(NCCO)c1cccc(-c2cccc3sc(Cc4cccc(C(F)(F)F)c4)cc23)c1`, for which the maximal effect (Emax) in data set [1] worked out at 68.6%. Also, the EC50 in [2] was 38 nM.

For `O=C(NCCO)c1cccc(-c2cccc3cc(Cc4cccc(C(F)(F)F)c4)sc23)c1`, in [1], the maximal effect (Emax) worked out at 79.6%. In addition, the half-maximal effective concentration (EC50) in [2] is 37.2 nM.

Regarding `O=C(NCCO)c1cccc(-c2cccc3cc(Cc4cccc(C(F)(F)F)c4)oc23)c1`, the Emax in data set [1] came to 74.8%. Further, the EC50 in data set [2] was 34.7 nM.
